Experiments:
Rattus norvegicus [1] = assay: Brain Uptake of compound was measured after 2 min of administration; format: functional, organism-based
Outline: (§1)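 Tc-99m complex injected into rats, three per time point. At set times, 1 mL blood was drawn by cardiac puncture and the animal was killed by cardiectomy. Organs were excised, weighed and gamma-counted. Percent dose per organ came from comparing tissue counts with dilutions of the injected dose, reported as the mean with the range across the three rats.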

[2] = Ratio of brain dose per gram to the blood dose per gram measured at 15 min; format: functional, tissue-based
Outline: (§2)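 Rats (three per time point) were given the Tc-99m complex, then sampled by cardiac puncture, killed, and had organs excised and gamma-counted against injected-dose dilutions. Percent dose/organ was converted to percent dose/gram using mean organ weights (brain 1.65 g; blood 18 g). The ratio is (brain dose/gram)/(blood dose/gram).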

[3] = Ratio of brain dose per gram to the blood dose per gram measured at 2 min; format: functional, tissue-based; outline: as §2
Rattus norvegicus [4] = assay: Brain Uptake of compound was measured after 15 min of administration; format: functional, organism-based; outline: as §1

## Tc-labeled 3,3,10,10-tetramethyl-6-(2-methylhexahydro-1-pyridinylmethyl)-1-acetone2,11-dithia-5-azonia-8-azatricyclo[6.3.0.01,5]undecane
Rattus norvegicus [1]
  Uptake value: 0.61
[2]
  Ratio: 1.84
[3]
  Ratio: 1.06
Rattus norvegicus [4]
  Uptake value: 0.35

## Tc-labeled 3,3,10,10-tetramethyl-6-(2,6-dimethylhexahydro-1-pyridinylmethyl)-1-acetone2,11-dithia-5-azonia-8-azatricyclo[6.3.0.01,5]undecane (isomer)
Rattus norvegicus [1]
  Uptake value: 1.19
[2]
  Ratio: 2.07
[3]
  Ratio: 1.98
Rattus norvegicus [4]
  Uptake value: 0.54

## Tc-labeled 3,3,10,10-tetramethyl-6-(2-methylhexahydro-1-pyridinylmethyl)-1-acetone2,11-dithia-5-azonia-8-azatricyclo[6.3.0.01,5]undecane (isomer)
Rattus norvegicus [1]
  Uptake value: 1.8
[2]
  Ratio: 3.84
[3]
  Ratio: 4.96
Rattus norvegicus [4]
  Uptake value: 0.54

Source: ChEMBL document CHEMBL1124102, “Synthesis and biodistribution of 99mTc-labeled piperidinyl bis(aminoethanethiol) complexes: potential brain perfusion imaging agents for single photon emission computed tomography” (J Med Chem, 1988)
